High-throughput results (PubChem)
D1 allo mod: allosterically modulates the human D1 dopamine receptor; HEK293 D1, CRE-luciferase, dopamine EC30 potentiation; actives deviate in either direction; B-score at 10 µM; 58,000 compounds, 5.9% hits; AID 641;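 active means luminescence count or its row- and column-corrected plate score outside the 99.7% band of the plate's sample wells, on either side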
M1 ag: M1 muscarinic receptor agonism; CHO-M1 cells, Fluo-4 calcium fluorescence, agonist mode; stronger effect = higher value; B-score at 10 µM; 64,000 compounds, 3% hits;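 active means fluorescence rise, raw or as B-score row- and column-corrected plate score, outside the 99.7% band of its plate's samples, either direction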
M1 antag: antagonists of rat M1 muscarinic receptor | P08482 | CHO-M1 cells, Fluo-4 calcium, ACh EC80 antagonist mode; stronger effect = lower value | B-score at 10 µM | 64,000 compounds, 3.4% hits | AID 628;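 active means calcium fluorescence response, raw or row-and-column corrected B-score, differing from the plate sample mean either way at a set confidence level, mostly lower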
Htt clearance: mutant huntingtin protein clearance; HeLa Exon1htt(103Q)mCFP, aggregate imaging; zero = plate's median compound well; inhibition, % at 1.5 µM; 47,000 compounds, 0.42% hits; AID 853;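 active means inhibition of aggregate fluorescence above about 70%, also judged a hit by eye on the cell image, limit read from the data, passing the limit was not always enough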;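 further: cells exposed to compound for three days before fixation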
SF1 activator: activators of human nuclear receptor SF-1; CHO-K1 Gal4-SF-1 LBD luciferase reporter; % increase over DMSO SF-1-specific signal; activation, % at 10 µM; 65,000 compounds, 1.9% hits;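 active means activation above the mean activation of all tested compounds plus 3 SD, cut at about 50% in these data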
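Compound – one dose, 10 µM compound, 1% DMSO · Test system – transient Gal4-SF-1 LBD reporter, CHO-K1 · Input – 4,000 cells in each well · Read-out basis – percent activation relative to DMSO median and mock-transfected background · Replicates – single measurement per compound · Technique – steady-glow luciferase luminescence, read after 15 min reagent incubation · Timing – 20 h compound treatment, 37 °C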
RORa activator: RORA (human) activation; P35398; CHO-K1 Gal4-RORA LBD luciferase reporter, luminescence; percent increase over mock-subtracted basal signal; activation, % at 10 µM; 65,000 compounds, 1.5% hits; AID 560;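 active means activation above the mean of all tested compounds plus 3 SD, cut at about 49% in these data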;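 further: 0% = DMSO-treated RORA cells and 100% = added signal equal to DMSO minus mock-transfected cells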
Target sequence (P35398 whole entry, looked up, the tested form may be a part): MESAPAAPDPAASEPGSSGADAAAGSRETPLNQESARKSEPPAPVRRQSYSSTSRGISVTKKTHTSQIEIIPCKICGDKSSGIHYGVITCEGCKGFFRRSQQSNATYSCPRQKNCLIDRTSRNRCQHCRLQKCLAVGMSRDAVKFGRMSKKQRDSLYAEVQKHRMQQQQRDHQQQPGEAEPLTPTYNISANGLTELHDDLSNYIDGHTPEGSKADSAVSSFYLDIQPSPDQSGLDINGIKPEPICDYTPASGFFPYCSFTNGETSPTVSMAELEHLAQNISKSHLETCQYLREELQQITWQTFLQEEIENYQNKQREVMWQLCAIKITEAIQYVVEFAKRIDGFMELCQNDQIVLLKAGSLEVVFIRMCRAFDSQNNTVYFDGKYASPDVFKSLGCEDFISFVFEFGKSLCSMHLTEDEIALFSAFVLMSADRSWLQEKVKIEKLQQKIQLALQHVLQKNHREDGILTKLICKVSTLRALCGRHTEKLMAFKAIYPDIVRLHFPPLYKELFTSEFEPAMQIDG
D1 PAM confirm: D1 receptor (human) allosteric modulation, confirmed. luminescence at 10 µM. shares compounds with D1 allo mod. 2,200 compounds, 88% hits. HEK293 D1 CRE-luciferase, dopamine EC30 potentiation; stronger effect = higher value;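 active means luminescence in either of two replicates above the same-plate mean plus 3 SD of the low-dose dopamine control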
D1 ag no DA: D1 (human) signaling in absence of dopamine; shares compounds with D1 allo mod; HEK293 D1 CRE-luciferase, luminescence, no dopamine; stronger effect = higher value; luminescence at 10 µM; 1,900 compounds, 0.8% hits; in the data active means luminescence above about 3900
Isoprot counter: isoproterenol response counter-screen activity for D1 modulators. shares compounds with D1 allo mod. HEK293 D1 CRE-luciferase, isoproterenol EC30 counter-screen. calls only at 10 µM. 2,200 compounds, 63% hits;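 active means luminescence in either replicate above plate mean of wells with a partly effective reference agonist dose plus 3 SD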;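 further: isoproterenol raises cAMP through native beta-adrenoceptor Gs so signal bypasses D1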
Numbers without * were called inactive; i = inactive; . = not tested or not shown; + = active, no number. Shown are actives, neighbours in structure and some others; about 11% of the full set was active somewhere.

SMILES	D1 allo mod	M1 ag	M1 antag	Htt clearance	SF1 activator	RORa activator	D1 PAM confirm	D1 ag no DA	Isoprot counter
CC(C)(C)NC(=O)c1ccccc1-c1nc(-c2ccccc2Cl)no1	0.556	1.11	-0.453	.	-6.5	-6.5	.	.	.
CCOC(=O)c1c(C)c2c(n1C)CCC/C2=N\O	6.5*	1	-0.126	i	-13.5	1.5	9680*	1536	+
O=C(CCSc1nc2ccccc2o1)N1CCOCC1	3.58*	-0.345	0.173	-20.0	13.5	2.0	7988*	1548	i
COc1ccc2nc(/N=C(\N)NC(=O)C(C)(C)C)nc(C)c2c1	.	0.973	-0.232	.	34.2	11.8	.	.	.
COc1cccc(NC2=NCC(=O)N2Cc2cccs2)c1	4.16*	0.69	0.0412	0.0	-1.3	4.5	8816*	1624	i
Cc1ccsc1C(C(=O)NC1CCCCC1)N(C(=O)c1csnn1)C1CC1 (stereo unspecified)	-0.634	-0.471	0.107	50.3	2.3	-1.4	.	.	.
CCOC(=O)CNC(=O)Nc1cc(C(C)(C)C)nn1-c1ccccc1	.	-0.285	1.45	.	8.3	8.2	.	.	.
CC(=O)c1cccc(NC2c3ncccc3C(=O)N2Cc2ccco2)c1 (stereo unspecified)	19.5*	1.06	1.08	.	-3.2	-1.5	19736*	.	+
CC(C)CC(=O)Nc1cc(NC(=O)CC(C)C)cc(C(=O)NC(C)(C)C)c1	.	.	.	-11.9	.	.	.	.	.
CCOc1ccc2cc(C#N)c(SCC(=O)N3CCC(C)CC3)nc2c1	7.23*	0.42	0.000838	-1.1	-1.6	1.9	6372*	1652	+
O=C(NCc1ccco1)c1nn(-c2ccccc2)c(=O)c2ccccc12	5.21*	0.0513	0.0536	.	-7.2	-17.5	15012*	1664	i
CCOc1cc(C(=O)Nc2ccc3c(c2)OCO3)ccc1OC(F)F	7.62*	-0.647	-0.311	.	15.4	21.1	13356*	1552	+
CC1CCc2c(sc(NC(=O)CSc3ncnc4c3cnn4-c3ccccc3Cl)c2C#N)C1 (stereo unspecified)	.	.	.	-37.5	.	.	.	.	.
CC1CCCCN1C(=O)Cn1cc(/C=C2/C(=O)Nc3ccccc32)c2ccccc21 (stereo unspecified)	.	.	.	20.4	.	.	.	.	.
CCOC(=O)c1c(NC(=O)CN(CC)CC)sc2c1CCN(C(=O)OCC)C2	6.12*	.	.	.	-6.8	5.9	8852*	1716	+
CCOc1ccc(OCC)c2sc(C)nc12	10.8*	0.116	0.562	10.9	6.0	25.8	20256*	1572	+
c1ccc(-n2cnnc2SCc2cn3ccccc3n2)cc1	0.552	0.4	0.0463	.	-6.1	5.2	.	.	.
Cc1ccc2nc(SCC(=O)c3cc(C)n(C)c3C)[nH]c2c1	.	.	.	36.3	.	.	.	.	.
COc1ccc(-c2csc3nc(C)n(-n4cccc4)c(=O)c23)cc1OC	4.9*	0.672	0.117	.	-4.3	-8.7	6784*	1784	i
CCCCOc1ccc(/C=c2\sc3ncnn3c2=O)cc1	2.68*	-0.56	-0.0644	31.0	-14.4	16.7	11772*	2228	+
Cc1nnc(SCC(=O)Nc2nccs2)s1	0.585	-0.14	0.106	.	-11.8	19.4	.	.	.
CCC(C)n1c(-c2cccs2)nc2nc3ccccc3nc21 (stereo unspecified)	9.98*	0.0389	0.00117	.	-9.8	6.9	15740*	1736	+
C=CCc1ccccc1OCC(O)CN(CC)CC (stereo unspecified)	.	.	.	-8.5	.	.	.	.	.
Cc1nn2c(N3CCCC3)cc(C(C)C)nc2c1-c1ccccc1	5.34*	0.193	1.08	.	-9.2	2.3	5624*	1528	i
